From ChEMBL document CHEMBL3580644, “Synthesis of piperlongumine analogues and discovery of nuclear factor erythroid 2-related factor 2 (Nrf2) activators as potential neuroprotective agents” (J Med Chem, 2015) come the findings set out here.

The subject of data set [1] is PC-12. The data set can be described thus: Cytoprotection activity against H2O2-induced apoptosis in rat PC12 cells assessed as reduction in caspase-3 activation at 10 and 20 uM pre-incubated for 24 hrs before H2O2 exposure for 24 hrs by colorimetric assay. The class given is functional, cell-based. The essentials: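 Lysed in RIPA buffer (pH 7.5), protein by Bradford; caspase-3 measured colorimetrically with Ac-DEVD-pNA substrate, expressed as % of control; mean ± SD, three independent experiments.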

For data set [2], the system named is PC-12. The data set can be described thus: Cytoprotection activity against H2O2-induced oxidative stress in rat PC12 cells assessed as GSH level at pre-incubated for 24 hrs before H2O2 exposure for 12 hrs. The class given is functional, cell-based. The method in brief: (§1)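 Total glutathione: cells extracted in KPE buffer (0.1% Triton X-100, 0.6% sulfosalicylic acid, 5 mM EDTA, 0.1 M PBS pH 7.5), sonicated on ice, centrifuged 3000 g 4 min at 4 °C; supernatant assayed enzymatically. PC12 cells 1×10^6 in 60-mm dishes, compound 24 h; stress lines add 500 μM H2O2 or 200 μM 6-OHDA 12 h.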

Data set [3] has as its target T1, Nuclear factor erythroid 2-related factor 2 (Rattus norvegicus) (UniProt O54968).
T1 sequence (whole entry): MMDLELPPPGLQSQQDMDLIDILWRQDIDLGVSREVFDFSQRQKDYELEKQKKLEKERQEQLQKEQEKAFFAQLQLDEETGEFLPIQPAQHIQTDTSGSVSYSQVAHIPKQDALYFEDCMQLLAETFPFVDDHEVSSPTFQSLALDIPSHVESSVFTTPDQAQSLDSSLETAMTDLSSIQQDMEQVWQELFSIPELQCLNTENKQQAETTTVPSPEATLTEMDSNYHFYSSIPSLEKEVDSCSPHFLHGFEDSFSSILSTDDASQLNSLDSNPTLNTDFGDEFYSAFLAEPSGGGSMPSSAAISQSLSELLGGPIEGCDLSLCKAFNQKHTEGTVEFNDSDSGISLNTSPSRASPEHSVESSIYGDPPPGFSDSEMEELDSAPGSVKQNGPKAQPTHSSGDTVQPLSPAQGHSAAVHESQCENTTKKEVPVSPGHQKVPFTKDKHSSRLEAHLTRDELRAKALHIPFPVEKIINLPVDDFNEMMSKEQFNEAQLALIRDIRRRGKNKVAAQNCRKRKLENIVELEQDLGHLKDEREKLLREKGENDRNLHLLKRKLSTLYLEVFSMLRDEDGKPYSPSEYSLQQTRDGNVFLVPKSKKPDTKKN
In words: Induction of Nrf2-mediated antioxidant genes expression in rat PC12 cells assessed as increase in TrxR1 protein expression at 10 and 20 uM incubated for 20 hrs by Western blotting method. The format is cell-based. The settings on record: PC-12. Background: Immunoblotting shows a protein as a band on a membrane.

Data set [4] has as its system PC-12. In words: Cytoprotection activity against 6-OHDA-induced oxidative stress in rat PC12 cells assessed as NQO1 activity at pre-incubated for 24 hrs before 6-OHDA exposure for 12 hrs by DCPIP dye reduction based spectrophotometry. The class given is functional, cell-based. The essentials: (§2)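 NQO1: PC12 lysate in RIPA buffer, 5 μg protein into 20 mM Tris-HCl pH 7.4, 200 μM NADH, 40 μM DCPIP; A600 decrease read every 8 s for 2 min at room temperature ± 20 μM dicoumarol; dicoumarol-inhibitable rate used, expressed as % of DMSO control. Cells pretreated 24 h; stress lines then 500 μM H2O2 or 200 μM 6-OHDA 12 h.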

Data set [5] deals with PC-12. In words: Cytoprotection activity against 6-OHDA-induced cytotoxicity in rat PC12 cells assessed as cell viability at 20 uM pre-incubated for 24 hrs before 6-OHDA exposure for 12 hrs by MTT assay. The format is functional, cell-based.
Data set [6] relates to PC-12. In words: Induction of antioxidant genes expression in rat PC12 cells assessed as increase in TrxR1 mRNA level at 20 uM incubated for 6 hrs by qRT-PCR method. The format is functional, cell-based. The essentials: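 PC12 cells (1×10^6 per 60-mm dish) seeded 1 day, then exposed to 20 μM compound for 0, 3, 6 and 12 h. Total RNA isolated and quantified by 260/280 absorbance. Transcripts measured by qRT-PCR, normalized to GAPDH internal control, compared against 0 h control. Means ± SD of three independent experiments.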
For orientation: Quantitative PCR measures a nucleic acid by following its amplification.

Data set [7] can be described thus: Cytotoxicity against rat PC12 cells assessed as reduction in cell viability at 20 uM to 100 uM incubated for 24 hrs by MTT assay. The settings on record: pc-12, 24 h. The class given is cell-based. (Tetrazolium assays rely on reduction of a dye to a coloured formazan, in cell work by metabolically active cells.)
The target in data set [8] is T1, Nuclear factor erythroid 2-related factor 2 (Rattus norvegicus). In words: Induction of Nrf2 nuclear translocation in rat PC12 cells at 20 uM incubated for 2 to 8 hrs by Western blotting method. The format is cell-based. Particulars: PC-12. The essentials: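 PC12 cells (1×10^6) in 60-mm dishes, 24 h, then 20 μM compound for 0, 2, 4 and 8 h; nuclear, cytosolic and whole-cell extracts prepared; Nrf2 detected by Western blot.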

In data set [9] the test system is PC-12. The data set can be described thus: Induction of antioxidant genes expression in rat PC12 cells assessed as increase in HO1 mRNA level at 20 uM incubated for 6 hrs by qRT-PCR method. The class given is functional, cell-based. The essentials:
(§3)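 PC12 cells, 1×10^6 per 60-mm dish, 1 day, then 20 μM compound for 0, 3, 6 and 12 h; total RNA isolated, quantified by 260/280 absorbance; mRNA by real-time RT-PCR normalized to GAPDH; mean ± SD of three independent experiments versus 0 h.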

Data set [10] concerns PC-12. In words: Cytoprotection activity against H2O2-induced oxidative stress in rat PC12 cells assessed as reduction in ROS generation at 10 and 20 uM pre-incubated for 24 hrs before H2O2 exposure for 5 hrs by DCFH-DA dye based fluorescent microscopy. The class given is functional, cell-based.
Data set [11] concerns PC-12. In words: Cytoprotection activity against 6-OHDA-induced oxidative stress in rat PC12 cells assessed as GSH level at pre-incubated for 24 hrs before 6-OHDA exposure for 12 hrs. The class given is functional, cell-based. The method in brief: as §1
A short description of data set [12]: Cytoprotection activity against 6-OHDA-induced cytotoxicity in rat PC12 cells assessed as cell viability at 10 and 20 uM pre-incubated for 24 hrs before 6-OHDA exposure for 12 hrs by MTT assay. The format is functional, PC-12.
In data set [13] the test system is PC-12. In words: Cytoprotection activity against 6-OHDA-induced cytotoxicity in rat PC12 cells assessed as cell viability at 10 and 20 uM pre-incubated for 24 hrs before 6-OHDA exposure for 12 hrs in presence of non-trageting shRNA by MTT assay. The format is functional, cell-based.
Data set [14] deals with PC-12. The data set can be described thus: Cytoprotection activity against H2O2-induced oxidative stress in rat PC12 cells assessed as NQO1 activity at pre-incubated for 24 hrs before H2O2 exposure for 12 hrs by DCPIP dye reduction based spectrophotometry. The format is functional, cell-based. The method in brief:
as §2

The test system of data set [15] is PC-12. In words: Cytoprotection activity against H2O2-induced cytotoxicity in rat PC12 cells assessed as cell viability at 10 and 20 uM pre-incubated for 24 hrs before H2O2 exposure for 12 hrs in presence of shNrf2 by MTT assay. The format is functional, cell-based.
The test system of data set [16] is PC-12. The data set can be described thus: Induction of antioxidant genes expression in rat PC12 cells assessed as increase in Trx1 mRNA level at 20 uM incubated for 6 hrs by qRT-PCR method. The class given is functional, cell-based. The method in brief: as §3
Data set [17] relates to PC-12. In words: Cytoprotection activity against H2O2-induced cytotoxicity in rat PC12 cells assessed as cell viability at 20 uM pre-incubated for 24 hrs before H2O2 exposure for 12 hrs by MTT assay. The class given is functional, cell-based.

SMILES strings stand for the structures. Active and inactive are the calls of the source. The rule behind the calls is not given here.

Regarding `COc1ccc(/C=C/C(=O)N2CCCC2=O)cc1`, the Activity result in the data set on PC-12 [1] is “Dose-dependent effect”; in [7] it was “Non-toxic”; in the data set on PC-12 [10], “Dose-dependent effect”; in data set [12], 75%. Moreover, the result (in the data set with PC-12 [2]; in [3]; with PC-12 [4]; in the data set on PC-12 [5]; in the data set with PC-12 [6]; in data set [8]) was Active. The result with PC-12 [9], with PC-12 [11], in the data set with PC-12 [13], in the data set with PC-12 [14], with PC-12 [16] and in the data set with PC-12 [17] was Active. In the data set with PC-12 [15], the result was inactive.
In the case of `COc1cc(/C=C/C(=O)N2CCCCC2=O)cc(OC)c1OC`, the Activity entry with PC-12 [1] is “Dose-dependent effect”; in data set [7] it was “Non-toxic”; in the data set on PC-12 [10] it was “Dose-dependent effect”; in data set [12], 75%. Also, the outcome (in the data set on PC-12 [2]; in data set [3]; with PC-12 [4]; in the data set with PC-12 [5]; in the data set with PC-12 [6]; in data set [8]) was Active. The outcome with PC-12 [9], in the data set with PC-12 [11], in the data set on PC-12 [13], in the data set on PC-12 [14], in the data set on PC-12 [16] and in the data set on PC-12 [17] was Active. Further, the result in the data set with PC-12 [15] was inactive.
